# High-throughput results: PubChem, The Scripps Research Institute Molecular Screening Center
# HTR2A ag – agonists of mouse serotonin 5-HT2A receptor (HTR2A); CHO-K1 mHTR2A beta-arrestin complementation, luminescence; percent of 30 µM serotonin response; activation, % at 7.6 µM; 360,000 tested, 0.66% active;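 active means activation above a run cutoff, the mean activation of all tested compounds plus 3 SD, cut at about 14% in these data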;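 further: 0% = plate median of compound wells and 100% = 30 µM serotonin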
# GAA850 FXN act – activators of GAA850 frataxin (FXN) promoter; HEK293 lucGAA850 FXN promoter luciferase reporter, 24 h; percent of 10 µM SAHA response; activation, % at 6 µM; 360,000 tested, 0.56% active;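 active means activation above the average of all compounds screened plus 3 SD, cutoff fixed separately per campaign, cut at about 7.5% in these data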;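 further: 0% = DMSO wells and 100% = 10 µM SAHA wells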
# MC4R antag cAMP – blocks human MC4R cAMP signaling | P32245 | MC4R-expressing cells, MTII-stimulated cAMP, LANCE TR-FRET | inhibition, % at 6.5 µM | 360,000 tested, 0.48% active | AID 540295;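 active means inhibition above its plate's cutoff, the mean of tested wells on that plate plus 3 SD, cut at about 29% in these data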;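 further: 0% = Melanotan II alone and 100% = Melanotan II plus saturating MCL0020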
# Target sequence (P32245 whole entry, looked up): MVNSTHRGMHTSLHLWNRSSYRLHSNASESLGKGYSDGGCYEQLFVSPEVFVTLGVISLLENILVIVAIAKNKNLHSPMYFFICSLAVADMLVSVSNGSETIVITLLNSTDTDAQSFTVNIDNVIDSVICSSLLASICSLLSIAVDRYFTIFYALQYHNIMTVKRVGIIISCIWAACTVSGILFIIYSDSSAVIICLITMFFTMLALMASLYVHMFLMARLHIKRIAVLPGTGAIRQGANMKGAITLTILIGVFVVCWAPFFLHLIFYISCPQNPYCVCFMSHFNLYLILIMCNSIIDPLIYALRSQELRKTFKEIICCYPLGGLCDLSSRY
#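 Assay system: human MC4R-expressing U2OS cells; reagent: Melanotan II stimulation of cells; dosing: 6.5 µM single dose; timing: compound 30 min, challenge 1 h, detection 1 h; signal: TR-FRET cAMP assay; replicates: one well per compound, no replicates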
# MC4R barr agon – agonists of human melanocortin 4 receptor (MC4R) beta-arrestin | 360,000 tested, 0.98% active | activation, % at 8.9 µM | U2OS MC4R beta-arrestin complementation, luminescence; percent of melanotan II response, DMSO zero;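 active means activation above a per-plate cutoff, the mean activation of sample wells on that plate plus 3 SD, cut at about 8% in these data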
# AHR act – human AHR activation. P35869. AHR-responsive luciferase reporter cells, luminescence. activation, % at 5 µM. 320,000 tested, 2.5% active. AID 2796; in the data active means activation above about 47%;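 further: 0% = vehicle wells and 100% = reference agonist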
# cAMP nonselect – counter-screen for MC4R antagonists: nonselective cAMP signaling inhibitors | 1,600 tested, 26% active | inhibition, % at 6.5 µM | parental U2OS, forskolin cAMP, LANCE TR-FRET | shares compounds with MC4R antag cAMP;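 active means mean inhibition over triplicates above the low-control well mean plus 3 SD, set per campaign, cut at about 13% in these data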;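 further: signal is single emission at 671 nm which falls as cellular cAMP rises; 0% = forskolin-stimulated wells and 100% = buffer without forskolin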
# MC4R antag conf – human MC4R cAMP antagonism confirmation | shares compounds with MC4R antag cAMP | MC4R-expressing cells, MTII-stimulated cAMP, TR-FRET | inhibition, % at 6.5 µM | 1,600 tested, 27% active; in the data active means inhibition above about 29%;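 further: 0% = agonist stimulated wells alone and 100% = agonist stimulated wells plus saturating reference antagonist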
# Numbers without * were called inactive; nt = no result shown. An excerpt weighted towards active compounds, which were near 4.7% of everything screened.
SMILES,HTR2A ag,GAA850 FXN act,MC4R antag cAMP,MC4R barr agon,AHR act,cAMP nonselect,MC4R antag conf
O=C(OCC(=O)N1CCCC1=O)c1nc(Cl)c(Cl)c(Cl)c1Cl,2,7,29*,-4,26,23*,47*
COC(=O)C=C1CCC2C3CCC4=CC(=O)C(Br)CC4(C)C3C(=O)CC12C (stereo not given),-1,-5,31*,-1,nt,2,22
COCCN1C(=O)CCC1(C)C(=O)Nc1c(C)cccc1C (stereo not given),4,nt,nt,nt,nt,nt,nt
CC(C)c1ccc(/C=N/Nc2ccc(C(=O)O)cc2)cc1,2,-5,2,1,-9,nt,nt
CCOC(=O)CC1C(=O)NCCN1C(=S)Nc1ccccc1 (stereo not given),9,0,29*,2,5,-7,-22
CC(=O)c1sccc1NC(=O)c1ccccc1C(=O)O,0,3,72*,0,-2,29*,61*
CCN1CCN(C(c2cccs2)C(C)NS(=O)(=O)c2ccc(C)cc2)CC1 (stereo not given),0,3,30*,-2,-3,1,-8
CCC(C)Sc1cc(-c2nc3ccc(C)cn3c2NCc2ccccc2)ccc1OC (stereo not given),10,-5,47*,-3,32,27*,78*
COc1ccc(OC)c2[nH]c(=O)c(CCNC(=O)C(=O)c3c(C)[nH]c4ccccc34)cc12,4,1,31*,1,11,3,4
COc1ccc(N(C(=O)c2cnccn2)C(C(=O)NCc2ccccc2)c2ccc(O)cc2)cc1 (stereo not given),3,1,1,-2,5,nt,nt
Cc1ccc(NC(=S)Nc2cccc(-c3n[nH]c(=S)o3)c2)cc1,-4,0,37*,-3,-2,11,13
O=C(CN(Cc1ccc(Cl)cc1)C(=O)CNS(=O)(=O)c1ccccc1)NCC1CCCO1 (stereo not given),0,0,31*,2,0,0,6
COc1ccc(CNC(=O)CSc2nc(-c3ccccc3)cc(-c3cccs3)c2C#N)cc1,-3,1,2,-1,-1,nt,nt
CCOc1cc(N2CCOCC2)c(OCC)cc1NC(=O)COC(=O)COc1ccc(C#N)cc1,1,1,31*,-2,-4,10,15
Cc1nn(-c2ccccc2)c(Cl)c1CN(C(=O)CCl)c1ccc(Cl)cc1,-3,-4,40*,11*,1,-37,47*
CCOC(=O)CCc1c(C)nc2cc(-c3ccc(Cl)cc3)[nH]n2c1=O,3,-1,21,1,13,nt,nt
N#Cc1ccc(S(=O)(=O)NCC(=O)OCC(=O)N2CCCC2=O)cc1,5,-1,34*,-5,-1,19*,14
COc1ccc(Cc2nc(C(=O)Nc3ccc(Cl)cc3)cs2)cc1,1,3,5,-1,11,nt,nt
O=C(Nn1c(-c2ccc(Br)cc2)nc2ccccc2c1=O)c1ccncc1,1,3,-1,1,31,nt,nt
COc1cccc(/C=N/NC(=O)c2ccc(OCc3cccc(Br)c3)cc2)c1,-1,-2,4,0,23,nt,nt
CCc1nc(SCC(=O)NCCc2ccccc2)c2oc3ccccc3c2n1,3,1,3,0,2,nt,nt
COc1ccc(CCN2C(=O)CC(N3CCN(S(=O)(=O)c4ccccc4)CC3)C2=O)cc1OC (stereo not given),1,0,33*,-1,-2,-1,-9
COc1ccc(CCNc2nc(-c3cccnc3)cs2)cc1OC,2,1,-5,-1,2,nt,nt
Cc1cc(NC(=O)COc2ccc3ccccc3c2)no1,0,0,5,-2,-1,nt,nt
CC(C)(C)OC(=O)NCc1ccc(NC(=O)c2nc[nH]c2C(=O)NCCCNC(=O)c2[nH]cnc2C(=O)Nc2ccc(CNC(=O)OC(C)(C)C)cc2)cc1,2,-2,31*,8.7*,-2,3,8
SMILES,HTR2A ag,GAA850 FXN act,MC4R antag cAMP,MC4R barr agon,AHR act,cAMP nonselect,MC4R antag conf
CC(C)(C)C(=O)COC(=O)CNC(=O)c1ccc(Oc2ccccc2)cc1,-2,2,29*,-1,0,13,21
COc1ccc(NC(=O)CO/N=C2\CCCc3nonc32)cc1,-1,3,0,-2,8,nt,nt
CCN(C(=O)COC(=O)/C=C/c1nc2ccccc2s1)c1c(N)n(Cc2ccccc2)c(=O)[nH]c1=O,5,1,0,0,nt,nt,nt
CCN(CC)CCNC(=O)Cc1c(C(=O)O)n(CC)c2ccccc12,3,2,9,-1,0,nt,nt
CC(=O)Nc1ccc(N2C(C(C)=O)=NN(c3ccccc3)C2c2cccs2)cc1 (stereo not given),0,-1,9,-1,3,nt,nt
O=C(OCCN1CCCCC1)c1ccc(Cl)cc1,-4,-1,-2,-2,1,nt,nt
CC(C)C1C(c2ccccc2)N(C)C(c2ccccc2)CC1(O)c1ccccc1 (stereo not given),-4,0,29*,2,-5,3,26
COc1ccccc1Cn1c(=S)[nH]c2ccc(F)cc2c1=O,-5,2,65*,-2,6,50*,100*
N#Cc1ccccc1NC(=O)CSc1nnc(-c2ccncc2)o1,-1,2,30*,2,-1,-6,1
CCOC(=O)CSc1nnc(-c2ccc(NS(=O)(=O)c3ccc(C)cc3)cc2)o1,-2,0,38*,-1,-1,5,22
COCCn1c(SCC(=O)N2CCCC2)nc2c([nH]c3ccccc32)c1=O,2,4,-2,0,23,nt,nt
FC(F)(F)c1cccc(-c2cc3nc(NCCCn4ccnc4)ccn3n2)c1,-2,2,12,-4,nt,nt,nt
O=C(COC(=O)CNS(=O)(=O)c1ccc(F)c(F)c1F)Nc1ccc(OC(F)F)cc1,1,-2,29*,-3,-1,9,18
COc1ccc2nc(NC(=O)C3CCN(S(=O)(=O)c4cccs4)CC3)sc2c1,-2,-9,6,1,2,nt,nt
COc1ccc(Cn2c(O)c(C=Nc3ccccc3C(=O)O)c3ccccc3c2=O)cc1,11,-9,32*,0,-3,9,10
O=C(OCCN1CCCCC1)c1ccccc1Br,-9,0,30*,0,-1,-1,0
